Ratio IC50, CI and IC50 data for 3 molecules are collected here from ChEMBL document CHEMBL4014350, “Alkoxyurea-Based Histone Deacetylase Inhibitors Increase Cisplatin Potency in Chemoresistant Cancer Cell Lines” (J Med Chem, 2017).

Structures are written as SMILES.

Test [1] is filed under the species Homo sapiens. As to the kind of experiment: Selectivity index, ratio of IC50 for recombinant full length human C-terminal FLAG/His-tagged HDAC1 expressed in baculovirus infected sf9 cells to IC50 for full length human recombinant N-terminal GST-tagged HDAC6 expressed in baculovirus infected sf9 cells. Summed up: (§1)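 Ratio of isolated-enzyme IC50 values. HDAC1, HDAC6 and HDAC8 IC50s were each the mean ± SD of three independent experiments.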

Test [2] relates to CAL-27. The test can be described thus: Potentiation of 0.316 uM cisplatin-induced cytotoxicity against human CAL27 cells assessed as decrease in cell viability by measuring combination index at 600 uM preincubated for 48 hrs followed by cisplatin treatment measured after 72 hrs by MTT assay. As to conditions: in the assay text read “at 600 nM” for “at 600 uM”. Format: functional. The gist of the method:
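Cal27 and cisplatin-resistant Cal27CisR cells were preincubated with the HDAC inhibitor for 48 h, then given cisplatin in combination. Viability was read by MTT after 72 h. The combination index was computed by the Chou–Talalay method: CI > 1 is antagonism, CI = 1 is additive, and CI < 0.9 is synergism. Points with fraction affected below 0.20 were flagged.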
A general note: Tetrazolium dyes change colour on reduction, which living cells bring about.

A short description of test [3]: Antiproliferative activity against human Cal27CisR cells measured after 72 hrs by MTT assay. In kind it is functional, cell-based.
The species entered for test [4] is Homo sapiens. The test can be described thus: Selectivity ratio of IC50 for HDAC in human A2780 cells to IC50 for HDAC in human A2780CisR cells. Format: cell-based.
Test [5] addresses T1, Histone deacetylase 1/6 (Homo sapiens) (UniProt Q13547+Q9UBN7). The test can be described thus: Inhibition of HDAC1/HDAC6 in human Cal27CisR cells assessed as potentiation of 20 uM cisplatin-induced cytotoxicity by measuring combination index at 600 nM preincubated for 48 hrs followed by cisplatin treatment measured after 72 hrs by MTT assay.
Test [6] in a line: Inhibition of HDAC in human A2780 cells using Boc-Lys(epsilon-Ac)-AMC as substrate preincubated for 18 hrs followed by substrate addition measured after 3 hrs by fluorescence assay. In kind it is cell-based.
The subject of test [7] is CAL-27. As to the kind of experiment: Potentiation of 1 uM cisplatin-induced cytotoxicity against human CAL27 cells assessed as decrease in cell viability by measuring combination index at 600 uM preincubated for 48 hrs followed by cisplatin treatment measured after 72 hrs by MTT assay. Format: functional. The gist of the method: (§2)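 HDAC inhibitor was added 48 h before cisplatin, then cells were exposed to cisplatin for 72 h and viability was read by MTT assay. Combination index was computed by the Chou–Talalay method: CI > 1 is antagonism, CI = 1 additive, CI < 0.9 synergism. Points with fraction affected below 0.20 were flagged.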

Test [8] relates to CAL-27. As to the kind of experiment: Potentiation of 2 uM cisplatin-induced cytotoxicity against human CAL27 cells assessed as decrease in cell viability by measuring combination index at 600 uM preincubated for 48 hrs followed by cisplatin treatment measured after 72 hrs by MTT assay. As to conditions: in the assay text read “at 600 nM” for “at 600 uM”. Format: functional. The gist of the method:
as §2

Another test concerns the target Histone deacetylase 1 (Homo sapiens, UniProt Q13547). The test can be described thus: Inhibition of recombinant full length human C-terminal FLAG/His-tagged HDAC1 expressed in baculovirus infected sf9 cells using Z-(Ac)Lys-AMC as substrate measured after 90 mins by fluorescence assay.
For test [9], the species on record is Homo sapiens. The test can be described thus: Selectivity index, ratio of IC50 for human recombinant HDAC8 to IC50 for full length human recombinant N-terminal GST-tagged HDAC6 expressed in baculovirus infected sf9 cells. The gist of the method: as §1
The test system of test [10] is CAL-27. As to the kind of experiment: Antiproliferative activity against human CAL27 cells measured after 72 hrs by MTT assay. Format: functional, cell-based. To be noted: CAL-27, 72 h.
Test [11] has as its system CAL-27. The test can be described thus: Potentiation of 5 uM cisplatin-induced cytotoxicity against human CAL27 cells assessed as decrease in cell viability by measuring combination index at 600 uM preincubated for 48 hrs followed by cisplatin treatment measured after 72 hrs by MTT assay. Format: functional. To be noted: in the assay text read “at 600 nM” for “at 600 uM”. Summed up:
as §2

For test [12], the target named is T1, Histone deacetylase 1/6 (Homo sapiens). As to the kind of experiment: Inhibition of HDAC1/HDAC6 in human Cal27CisR cells assessed as potentiation of 1 uM cisplatin-induced cytotoxicity by measuring combination index at 800 uM preincubated for 48 hrs followed by cisplatin treatment measured after 72 hrs by MTT assay. Format: cell-based. The gist of the method:
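Cal27CisR cells preincubated 48 h with the HDAC inhibitor, then exposed to cisplatin for 72 h. Viability read by MTT. Combination index calculated by the Chou–Talalay method: CI > 1 antagonism, CI = 1 additive, CI < 0.9 synergism. Points with fraction affected below 0.20 are flagged. Values are the mean of three experiments.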

Test [13] deals with CAL-27. The test can be described thus: Potentiation of 5 uM cisplatin-induced cytotoxicity against human CAL27 cells assessed as decrease in cell viability by measuring combination index at 800 uM preincubated for 48 hrs followed by cisplatin treatment measured after 72 hrs by MTT assay. In kind it is functional. As to conditions: in the assay text read “at 800 nM” for “at 800 uM”. Summed up: as §2

Test [14] can be described thus: Inhibition of HDAC in human A2780CisR cells using Boc-Lys(epsilon-Ac)-AMC as substrate preincubated for 18 hrs followed by substrate addition measured after 3 hrs by fluorescence assay. In kind it is cell-based.

T1 sequence (Q13547 whole entry, looked up): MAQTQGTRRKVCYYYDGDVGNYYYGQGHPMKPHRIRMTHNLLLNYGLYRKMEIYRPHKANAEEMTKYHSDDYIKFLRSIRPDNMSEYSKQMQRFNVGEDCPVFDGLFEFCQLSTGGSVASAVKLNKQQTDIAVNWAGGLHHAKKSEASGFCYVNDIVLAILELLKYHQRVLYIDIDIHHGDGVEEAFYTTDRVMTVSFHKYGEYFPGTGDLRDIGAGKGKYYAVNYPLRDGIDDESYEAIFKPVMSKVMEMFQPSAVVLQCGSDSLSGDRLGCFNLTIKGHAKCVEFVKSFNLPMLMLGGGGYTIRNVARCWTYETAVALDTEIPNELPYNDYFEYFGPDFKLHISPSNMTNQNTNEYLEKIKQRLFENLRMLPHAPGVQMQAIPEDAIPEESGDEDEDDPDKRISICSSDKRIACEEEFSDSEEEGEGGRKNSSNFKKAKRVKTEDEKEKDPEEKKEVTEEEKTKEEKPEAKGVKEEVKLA
T1 sequence (Q9UBN7 whole entry, looked up): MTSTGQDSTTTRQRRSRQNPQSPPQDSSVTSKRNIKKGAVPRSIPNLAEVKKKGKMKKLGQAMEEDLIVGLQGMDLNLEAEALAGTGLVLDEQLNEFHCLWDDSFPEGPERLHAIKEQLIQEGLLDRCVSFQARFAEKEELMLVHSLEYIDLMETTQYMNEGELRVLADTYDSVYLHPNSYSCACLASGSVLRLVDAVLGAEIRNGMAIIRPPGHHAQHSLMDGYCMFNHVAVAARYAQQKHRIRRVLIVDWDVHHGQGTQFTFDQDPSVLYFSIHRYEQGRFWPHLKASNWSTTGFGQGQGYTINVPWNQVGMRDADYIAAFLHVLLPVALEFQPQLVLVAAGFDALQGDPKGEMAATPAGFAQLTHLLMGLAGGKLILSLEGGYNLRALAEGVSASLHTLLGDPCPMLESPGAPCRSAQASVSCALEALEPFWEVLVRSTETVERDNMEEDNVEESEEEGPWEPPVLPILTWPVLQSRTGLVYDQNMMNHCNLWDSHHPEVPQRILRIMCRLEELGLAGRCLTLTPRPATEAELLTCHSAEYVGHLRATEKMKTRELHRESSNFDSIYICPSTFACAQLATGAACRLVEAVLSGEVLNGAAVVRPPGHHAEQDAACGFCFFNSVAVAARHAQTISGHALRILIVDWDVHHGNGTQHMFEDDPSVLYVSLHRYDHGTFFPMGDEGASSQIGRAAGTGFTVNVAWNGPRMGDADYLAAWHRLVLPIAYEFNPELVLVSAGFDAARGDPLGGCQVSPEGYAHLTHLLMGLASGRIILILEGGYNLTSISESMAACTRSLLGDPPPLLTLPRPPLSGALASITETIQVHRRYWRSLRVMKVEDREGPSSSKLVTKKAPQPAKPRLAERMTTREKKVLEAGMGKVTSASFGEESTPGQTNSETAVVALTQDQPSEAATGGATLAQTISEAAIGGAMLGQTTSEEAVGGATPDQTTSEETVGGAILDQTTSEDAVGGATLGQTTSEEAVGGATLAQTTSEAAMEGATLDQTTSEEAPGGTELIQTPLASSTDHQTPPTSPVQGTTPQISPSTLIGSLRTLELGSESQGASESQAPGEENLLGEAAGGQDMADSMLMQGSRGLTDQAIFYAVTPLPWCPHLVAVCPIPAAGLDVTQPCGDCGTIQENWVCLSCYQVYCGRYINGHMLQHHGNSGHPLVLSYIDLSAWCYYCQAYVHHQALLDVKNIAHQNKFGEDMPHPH
Histone deacetylase 1, sequence (Q13547 whole entry): as the sequence (Q13547 whole entry, looked up) above

As for `COc1cc(NC(=O)NOCCCCCC(=O)NO)c2nccc(C)c2c1`, the Ratio IC50 in the test filed under Homo sapiens [1] was less than 15; in the test listed under Homo sapiens [4], 2 to 3.4; in the test filed under Homo sapiens [9], more than 100. Besides, the CI came to 0.93 in the test on CAL-27 [2]; 0.21 in test [5]; 0.37 in the test with CAL-27 [7]; 0.26 with CAL-27 [8]; 0.33 with CAL-27 [11]; 1.09 in test [12]. The CI in the test on CAL-27 [13] was 0.38. For the same molecule, the IC50 in [3] came to 1300 nM; in test [6] it was 900 nM; on Histone deacetylase 1, 77.3 nM; in the test on CAL-27 [10], 600 nM; in [14] it was 400 nM.

`COc1cc(NC(=O)NOCCCCCC(=O)NO)c2nc(OC)cc(C)c2c1`: the values for the Ratio IC50 in the test filed under Homo sapiens [1], in the test filed under Homo sapiens [4] and in the test listed under Homo sapiens [9] were 15, 2 to 3.4 and 550, respectively. Besides, the CI in the test on CAL-27 [2] stood at 0.71; in test [5] it was 0.19; with CAL-27 [7] it was 0.53; in the test on CAL-27 [8], 0.49; with CAL-27 [11], 0.49; in test [12], 0.65. Further, the CI in the test on CAL-27 [13] came out at 0.69. The concentration for half-maximal inhibition (IC50) in test [3] was determined as 1300 nM; in [6], 1700 nM; at Histone deacetylase 1, 43.2 nM; in the test on CAL-27 [10], 1000 nM; in [14], 500 nM.

For `COc1cc(NC(=O)NOCCCCCC(=O)NO)c2ncccc2c1`, the Ratio IC50 in the test filed under Homo sapiens [1] is less than 15; in the test listed under Homo sapiens [4], 2 to 3.4; in the test listed under Homo sapiens [9], more than 100. In addition, the CI was determined as 0.79 in the test on CAL-27 [2]; 0.37 in test [5]; 0.57 in the test with CAL-27 [7]; 0.37 in the test on CAL-27 [8]; 0.34 in the test with CAL-27 [11]; 0.81 in test [12]. Further, the CI with CAL-27 [13] was 0.36. For the same molecule, the IC50 in [3] was 1300 nM; in test [6] it was 1000 nM; on Histone deacetylase 1, 51.9 nM; in the test with CAL-27 [10], 900 nM; in [14], 500 nM.

Broadly, the IC50 is the point on the concentration scale where inhibition reaches its midpoint.
